Runt-CBFb FRET: Runt domain-CBFb interaction inhibition. Q01196+Q13951. Cerulean-Runt/Venus-CBFb FRET ratio 530/480, 1 h. inhibition, % at 20 µM. 0.46% of 220,000 active. AID 1496;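 active = inhibition over about 50% at 20 µM in the single-dose screen, limit read from the data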;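 also: 0% = DMSO wells and 100% = excess unlabeled CBFb competitor control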
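System: Cerulean-labeled Runt domain protein | Quantity: 100 nM of each labeled protein | Schedule: 1 h compound exposure, room temperature | Detection: Fluorescence energy transfer, 422 nm excitation, 530/480 nm emission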
RanGTP-Imp inh: disruptors of Ran-importin-beta complex formation – biochemical, FRET, CFP-Ran, YFP-importin-beta, homogeneous, primary screen; cell-free CFP-Ran/YFP-importin-beta FRET ratio; inhibition, % (concentration not given with the values); 1.1% of 300,000 active; AID 2216;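 active = more than half of the replicate wells show a fall in the fluorescence ratio signal beyond about 16%, limit read from the data, passing the limit was not always enough; inconclusive = exactly half of the replicate wells pass the set limit; inactive = fewer than half of replicates pass the limit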;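 also: 0% = DMSO wells and 100% = Ran loaded with GDP instead of GTP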
Hck Nef HTS: blocks Nef-activated human Hck kinase; P08631; AID 463187; 0.68% of 220,000 active; inhibition, % at 20 µM; Recombinant Hck-YEEI plus Nef, Z-Lyte FRET kinase assay;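 active = Hck-Nef kinase inhibition above about 50%, limit read from the data; inactive = inhibition below that limit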;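 also: 0% = DMSO with Hck plus Nef and 100% = Hck alone without Nef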
Target sequence (P08631 whole entry, looked up): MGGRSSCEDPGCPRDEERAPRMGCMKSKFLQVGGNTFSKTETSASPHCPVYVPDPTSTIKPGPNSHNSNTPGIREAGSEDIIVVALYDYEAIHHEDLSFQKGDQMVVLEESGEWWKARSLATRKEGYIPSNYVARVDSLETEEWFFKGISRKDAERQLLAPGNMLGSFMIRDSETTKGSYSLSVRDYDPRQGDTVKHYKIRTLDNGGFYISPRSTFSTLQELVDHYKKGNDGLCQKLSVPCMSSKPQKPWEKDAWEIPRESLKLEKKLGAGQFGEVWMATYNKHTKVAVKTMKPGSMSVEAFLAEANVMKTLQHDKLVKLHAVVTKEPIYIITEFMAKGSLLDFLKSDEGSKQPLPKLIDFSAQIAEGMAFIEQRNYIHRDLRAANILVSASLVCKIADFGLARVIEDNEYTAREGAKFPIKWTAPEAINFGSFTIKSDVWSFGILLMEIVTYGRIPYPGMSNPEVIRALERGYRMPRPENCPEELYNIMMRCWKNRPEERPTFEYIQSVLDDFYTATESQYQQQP
Runt-SMMHC FRET: inhibitors of human RUNX1 Runt domain binding to CBFb-SMMHC; Q01196+Q13951; Cerulean-Runt/Venus-CBFb-SMMHC FRET ratio 530/480, 1 h; inhibition, % at 20 µM; 0.74% of 220,000 active;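 active = mean inhibition across duplicate retests at 20 µM reaching about 50%, limit read from the data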;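 also: 0% = DMSO wells and 100% = wells with excess untagged CBFb-SMMHC; inhibitors lower the FRET ratio by blocking Runt binding to CBFb-SMMHC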
TbHK1 inh: T. brucei hexokinase 1 inhibition | inhibition, % at 10 µM | recombinant TbHK1, G6PDH-coupled NADH A340 | 0.11% of 220,000 active;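 active = inhibition of 50% or more in the single-dose primary screen; inactive = inhibition below 50%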
* hit, by the source's call; ? = inconclusive; nt = not tested or not shown. In the library only some 1.9% were active in any assay of this set; here they are far more common.

SMILES	Runt-CBFb FRET	RanGTP-Imp inh	Hck Nef HTS	Runt-SMMHC FRET	TbHK1 inh
CCN1CCc2c(sc(N)c2C(N)=O)C1	90*	101*	7	-16	-9
CCOC(=O)N1CCC(NC(=O)c2cc3cc4cc(OC)ccc4nc3o2)CC1	-4	21*	2	2	-17
N#Cc1c(NC(=S)NC(=O)c2ccccc2)sc2c1CCCC2	49	5	8	12	-1
Cc1cc([N+](=O)[O-])nn1CC(=O)NCc1nc2ccccc2[nH]1	1	174*	26	0	-2
COc1ccc(C2C(C#N)=C(N)Oc3cccc(O)c32)cc1 (stereo not drawn)	nt	51*	nt	nt	nt
O=c1oc2c(CN3CCOCC3)c(O)c(Cl)cc2c2c1CCCC2	105*	85*	80*	42	-13
COCCSc1ccccc1C(=O)N1CCc2ccccc2C1	0	2	11	-2	-7
Nc1nc2n(n1)C(c1cccc(Cl)c1)CC(c1ccc(F)cc1)N2 (stereo not drawn)	1	-2	2	0	-11
COC(=O)Cc1c(C)c2ccc(OC(C)C)cc2oc1=O	1	3	22	2	-44
FC(F)(F)c1nnc2c(Sc3ccccc3)nc3ccccc3n12	4	6	1	10	0
C#CCSc1nc(N)c2c(n1)OC(N)=C(C#N)C2c1cccnc1 (stereo not drawn)	0	60*	6	3	-1
O=C(/C=C/Nc1nccs1)C(F)(F)Cl	45	-4	-1	71*	-5
CCc1c(-c2ccccc2)nc2nc(C)c(C)nn12	0	50*	9	-4	-16
COc1cccc(OC)c1C(=O)Nc1sc2c(c1C(N)=O)CCN(Cc1ccccc1)C2	nt	134*	nt	nt	nt
CCNC(=O)C1=C(O)c2sccc2N(C)S1(=O)=O	45	76*	25	65*	-12
Cc1ccc(S(=O)(=O)N2CCCC2CNC(=O)C(=O)Nc2ccc(F)cc2)cc1 (stereo not drawn)	nt	31*	nt	nt	nt
CCN1/C(=C/C=C/c2oc3ccc(-c4ccccc4)cc3[n+]2CC)Oc2ccc(-c3ccccc3)cc21	-58	0	-14	-266	101*
CCCCOc1ccc(-c2nnn(C(C)(C)C(=O)OC)n2)cc1	-3	-1	1	-4	1
O=C(Nc1sc2c(c1C(=O)NCc1ccco1)CCCC2)c1ccc2c(c1)OCO2	37	?	19	65*	-1
CN1CCc2c(sc(NC(=O)c3ccc(S(=O)(=O)N4CCc5ccccc54)cc3)c2C(N)=O)C1	7	3	-45	14	-20
CCOC(=O)/C=C1\SCC(=O)N1CC(=O)Nc1ccccc1OC(F)F	-3	150*	0	-4	-1
COC(=O)c1ccc2c(=O)n(CCCCCC(=O)NCc3ccc4c(c3)OCO4)c(=O)[nH]c2c1	0	35*	3	2	-6
CCOC(=O)c1cc(C)[nH]c(=O)c1C#N	26	8	-3	56*	-16
CCCCn1nc(NC(=O)COC)c2cc3ccc(C)cc3nc21	nt	5	nt	nt	nt
Nc1cccc2c1C(=O)N(C(=O)c1ccc(Cl)c(S(=O)(=O)N3CCCCCC3)c1)C2=O	-12	20*	-17	62*	-5
SMILES	Runt-CBFb FRET	RanGTP-Imp inh	Hck Nef HTS	Runt-SMMHC FRET	TbHK1 inh
N=c1oc2cc(O)ccc2cc1C(=O)Nc1ccccn1	20	nt	115*	87*	0
CC12CCC(=O)N1C(C(=O)Nc1cc(S(=O)(=O)N3CCCCCC3)ccc1OCC(F)(F)F)CS2 (stereo not drawn)	nt	2	nt	nt	nt
CCOC(=O)C1CCCN(CCC(=O)Nc2ccccc2C)C1 (stereo not drawn)	1	-4	15	-6	4
CC(NC(=O)c1ccc(C23CC4CC(CC(C4)C2)C3)cc1)C(=O)O (stereo not drawn)	0	8	27	0	-2
COC(=O)c1cc(S(=O)(=O)NCCN2CCN(c3ccccc3F)CC2)c[nH]1	nt	2	nt	nt	nt
O=C(CN1C(=O)CSc2ccc(S(=O)(=O)N3CCOCC3)cc21)N1CCCCC1	nt	62*	nt	nt	nt
COc1cc(Cl)c(C)cc1Nc1ncccn1	nt	0	nt	nt	nt
CC(C)(CNC(=O)c1ccc(-c2ccccc2Cl)o1)N1CCOCC1	nt	5	nt	nt	nt
COc1cccc2cc(C(=O)NCc3ccccn3)c(=O)oc12	2	-3	6	-3	-10
COCC(C)OC(=O)C(C#N)c1nc2ccccc2nc1N1CCN(Cc2ccccc2)CC1 (stereo not drawn)	44	7	2	72*	-11
O=C(COc1ccc(-n2cnnn2)cc1)NC(=O)NCc1ccccc1	1	2	5	0	-3
Cc1cccc(N2CSC3=C(C#N)C(c4ccc(C)o4)CC(=O)N3C2)c1 (stereo not drawn)	23	-6	80*	19	0
COc1ccc(C(=O)NCC(=O)Nc2ccc(-c3ccccc3)cc2)cc1	nt	1	nt	nt	nt
CC1=C[C@@H](C)[C@@H](c2ccc(C(F)(F)F)cc2)OC1=O	nt	11	nt	nt	nt
COc1ccc2c(c1)c1ccc3c(c1n2C)C(=O)C=CC3=O	64*	nt	18	41	-25
c1ccc(CNc2ncnc3nc[nH]c23)cc1	0	-5	1	-2	-17
CCN(C(=O)CSc1cc(C)c2ccccc2n1)c1c(N)n(Cc2ccccc2)c(=O)[nH]c1=O	2	-2	1	-2	-2
Cc1ccccc1N1CC(C(=O)Nc2ccc(S(=O)(=O)N3CCOCC3)cc2)CC1=O (stereo not drawn)	nt	6	nt	nt	nt
COc1ccc(NC(=O)CN(c2ccc(F)cc2)S(=O)(=O)c2ccccc2)c(OC)c1	nt	6	nt	nt	nt
CCCN(CCC)CC(O)Cn1cc(/C=C/C(=O)c2ccccc2)c2ccccc21 (stereo not drawn)	-23	29*	-33	-90	0
COC(=O)c1c(/N=C/N(C)C)sc2c1CCN(c1ncc(C(F)(F)F)cc1Cl)C2	5	9	25	58*	-11
Cc1ccc(S(=O)(=O)c2c(N)n(-c3ccccc3)c3nc4ccccc4nc23)cc1	1	?	18	-11	-8
CN(C)CCCNS(=O)(=O)c1cc(Cl)ccc1Cl	-1	0	1	-2	-4
Cc1ccc2cc3c(NS(=O)(=O)c4cccc5nonc45)nn(CC(C)C)c3nc2c1	nt	-1	nt	nt	nt
CCOC(=O)/C=C(\C)Sc1cc(O)c2ccccc2c1O	27	nt	-167	61*	-6
CCc1cc(=O)oc2cc(OC(=O)c3ccco3)ccc12	nt	6	nt	nt	nt
CCNc1nc(SCC(N)=O)nc2sc3c(c12)CCN(C)C3	nt	48*	nt	nt	nt

High-throughput results: PubChem, several laboratories
